Measured values gathered from unrelated publications.
Compare with care: the assays were run in different laboratories.
Target: Protein kinase C zeta type (PRKCZ, Homo sapiens, UniProt Q05513)

Cc1ccc(NC(=O)c2ccc(C)c(C(F)(F)F)c2)cc1C#Cc1nn(C2CCC(O)CC2)c2ncnc(N)c12 (centres unmarked)  remaining signal (cell-free assay; 10 µM): 99%
CCN1CCC2(CC1)NC(=O)c1c(c3ccc(Cl)c(Cl)c3n1C)C2C#N (racemic)  ΔTm (thermal stability, DSF; 10 µM): 0.1 °C
CC(C)(C)C(=O)c1sc(NC2CCCCC2)nc1N  remaining activity (enzyme activity, inhibitor; 10 µM): 104%
Cc1ccc(-n2nc(C(C)(C)C)cc2NC(=O)Nc2ccc(OCCN3CCOCC3)c3ccccc23)cc1  inhibition (enzyme activity, inhibitor; 10 µM): -3%
N#CCCc1ccc2c(c1)-c1[nH]c3ccc([N+](=O)[O-])cc3c1CC(=O)N2  remaining signal (cell-free assay; 0.5 µM): 83.4%
C[C@@H](N)[C@H]1CC[C@H](C(=O)Nc2ccncc2)CC1  inhibition (enzyme activity, inhibitor, TR-FRET; 10 µM): 7.4%
Oc1cccc(-c2nc(N3CCOCC3)c3oc4ncccc4c3n2)c1  remaining activity (enzyme activity, inhibitor; 10 µM): 98%
CC(C)(C)c1nc(-c2cccc(NS(=O)(=O)c3c(F)cccc3F)c2F)c(-c2ccnc(N)n2)s1  remaining activity (enzyme activity, inhibitor, radiometric; 1 µM): 109%
COc1cc(Nc2cnc(C#N)c(O[C@H](C)CN(C)C)n2)ncc1-c1cnn(C)c1  remaining activity (enzyme activity, inhibitor, radiometric; 1 µM): 121%
COc1cc(-c2cc(-c3ccc(N4CCNCC4)cc3)cnc2C)cc(OC)c1OC  inhibition (enzyme activity, inhibitor; 0.1 µM): 5%
CCC1(CC)NC(=O)c2c(c3ccc(Cl)c(Cl)c3n2C)C1C#N (centres unmarked)  ΔTm (thermal stability, DSF; 10 µM): -0.4 °C
COc1cc2ncnc(Nc3ccc(Oc4ccccc4)c(C)c3C)c2cc1OC  inhibition (enzyme activity, inhibitor; 1 µM): 14%
O=C1NC(=O)c2cc(Nc3ccc(F)cc3)c(Nc3ccc(F)cc3)cc21  remaining signal (cell-free assay; 0.5 µM): 100%
Cn1c2c(Cl)c(Cl)ccc2c2cn[nH]c(=O)c21  ΔTm (thermal stability, DSF; 10 µM): 0 °C
CCN(CC)c1ccc(C2=NNC(=O)CC2C)cc1[N+](=O)[O-] (centres unmarked)  remaining activity (enzyme activity, inhibitor; 10 µM): 102%
Cn1c2c(Cl)c(Cl)ccc2c2cc[nH]c(=O)c21  ΔTm (thermal stability, DSF; 10 µM): 0.4 °C
Cc1ccc(Nc2nccc(N(C)c3ccc4c(C)n(C)nc4c3)n2)cc1S(N)(=O)=O  inhibition (enzyme activity, inhibitor; 0.3 µM): -3%
Cn1c2c(c3ccc(Cl)c(Cl)c31)C(C#N)C1(CCCC1)NC2=O (centres unmarked)  ΔTm (thermal stability, DSF; 10 µM): -0.2 °C
CN(c1ncccc1CNc1nc(Nc2ccc3c(c2)CC(=O)N3)ncc1C(F)(F)F)S(C)(=O)=O  inhibition (enzyme activity, inhibitor; 1 µM): 0%
CCN(CC)CCNC(=O)c1c(C)[nH]c(/C=C2\C(=O)Nc3ccc(F)cc32)c1C  inhibition (enzyme activity, inhibitor; 10 µM): -2%
CC/C(=N\NC(=O)NCc1cccc(O)c1)c1ccc(O)c(C)c1O  inhibition (enzyme activity, inhibitor; 0.1 µM): 11%
O=C(Nc1cnn(-c2csc(C(=O)NC3COC3)c2)c1)Nc1c(F)cccc1Cl  remaining activity (enzyme activity, inhibitor; 5 µM): 93.6%
CCCS(=O)(=O)Nc1ccc(F)c(C(=O)c2c[nH]c3ncc(-c4ccc(Cl)cc4)cc23)c1F  inhibition (enzyme activity, inhibitor; 1 µM): < 20%
c1ccc(CNc2nc(N3CCOc4ccccc43)nc3c2CCCC3)cc1  inhibition (target engagement in cells, inhibitor, chemoproteomics; 20 mM): 17.3%
Cc1cnc(NC2CCOCC2)nc1-n1cnc(C(=O)NC(CN)c2cc(F)cc(Cl)c2)c1 (centres unmarked)  remaining activity (enzyme activity, inhibitor, radiometric; 1 µM): 106%
COc1cc(Cl)c(C(=O)N[C@@H](CN[C@H]2CC[C@@H](N)CC2)Cc2ccc(C#N)cc2)cc1-c1ccc(CN[C@H](C)c2ccc(C)cc2)o1  remaining activity (enzyme activity, inhibitor; 1 µM): 91%
